S1P2 ag: S1P2 (human) receptor agonism; activation, % at 4.5 µM; S1P2-expressing cell line, agonist reporter read-out; 97,000 tested, 0.46% active; AID 729; in the data active = activation above about 16%
Target sequence (O95136 whole entry, looked up): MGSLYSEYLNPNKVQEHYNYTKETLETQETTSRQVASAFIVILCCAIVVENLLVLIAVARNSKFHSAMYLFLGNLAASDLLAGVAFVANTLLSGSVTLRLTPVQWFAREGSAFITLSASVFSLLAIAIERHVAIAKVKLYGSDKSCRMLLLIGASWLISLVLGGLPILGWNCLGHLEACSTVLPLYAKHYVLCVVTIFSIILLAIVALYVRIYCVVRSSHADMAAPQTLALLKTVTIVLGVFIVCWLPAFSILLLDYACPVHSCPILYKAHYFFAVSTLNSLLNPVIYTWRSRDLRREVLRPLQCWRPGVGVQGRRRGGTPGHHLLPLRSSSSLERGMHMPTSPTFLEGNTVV
S1P2 blocker: S1P2 (human) receptor antagonism; inhibition, % at 5 µM; AID 736; O95136; 97,000 tested, 0.21% active; cell-based S1P2 antagonist assay, inhibition at 5 uM; in the data active = inhibition above about 45%;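 also: CRE beta-lactamase reporter cells expressing human S1P2 stimulated with S1P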
Rev-RRE block: disrupts HIV-1 Rev binding to RRE RNA | P05866 | Rev peptide-RRE RNA binding, FRET | inhibition, % at 8 µM | 97,000 tested, 0.79% active;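 active = inhibition above the screen-wide mean plus 3 SD, cut at about 35% in these data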
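Test system: Cy5-tagged RRE RNA duplex with fluorescein-tagged Rev peptide | Read-out: % inhibition of FRET ratio versus controls | Probe or stimulus: Labelled Rev peptide | Incubation: 5 min RNA-compound premix plus 15 min binding step, 25 °C | Technique: FRET fluorescence readout | Benchmarks: DMSO low control, neomycin B high control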
GALR2 blocker: GALR2 (human) receptor antagonism; inhibition, % at 4 µM; AID 828; 140,000 tested, 0.39% active; GALR2-expressing cells, antagonist mode; O43603; in the data active = inhibition above about 27%;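 also: cells stimulated with galanin 1-16 at roughly its EC80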
Target sequence (O43603 whole entry, looked up): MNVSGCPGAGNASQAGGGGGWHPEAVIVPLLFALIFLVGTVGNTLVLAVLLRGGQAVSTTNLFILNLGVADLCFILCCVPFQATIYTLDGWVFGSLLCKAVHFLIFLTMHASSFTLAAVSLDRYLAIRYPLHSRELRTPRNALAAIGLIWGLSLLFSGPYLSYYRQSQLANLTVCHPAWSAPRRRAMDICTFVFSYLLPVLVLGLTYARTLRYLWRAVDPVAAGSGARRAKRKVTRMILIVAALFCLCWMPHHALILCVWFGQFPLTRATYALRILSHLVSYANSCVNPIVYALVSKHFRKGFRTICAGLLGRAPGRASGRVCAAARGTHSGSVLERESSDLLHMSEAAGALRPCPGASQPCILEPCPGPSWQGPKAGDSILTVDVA
EphB4 antag: blocks human EphB4 binding to ephrin-B2 | EphB4 LBD / TNYL-RAW-Alexa532 peptide, fluorescence polarization | 97,000 tested, 0.15% active | P54760 | AID 720 | inhibition, % at 7 µM;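 active = inhibition above the screen-wide mean inhibition plus 3 SD, cut at about 15% in these data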
GALR2 ag: agonists of human galanin receptor 2 (GALR2); O43603; GALR2-expressing cells, agonist activation read-out; activation, % (concentration not given with the values); 140,000 tested, 0.48% active; AID 803; in the data active = activation above about 5%, passing the limit was not always enough
GALR2 agon conf: confirmation of human galanin receptor 2 (GALR2) agonists | shares compounds with GALR2 ag | GALR2-expressing cells, agonist activation | activation, % at 5.6 µM | 460 tested, 10% active | AID 864; in the data active = activation above about 8.4%
BLA activ ctr: beta-lactamase activation, GALR2 counterscreen; activation, % at 5.6 µM; AID 865; 460 tested, 10% active; CHO NFAT-bla reporter, beta-lactamase FRET activation; shares compounds with GALR2 ag;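 active = activation above the screen-wide mean activation plus 3 SD, cut at about 8% in these data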
Large screens that a line does not name were inactive (follow-up assays come after a bar, where shown); [ ] = remark or other dose. Only some compounds are listed: those with a hit (about 1.7% of all), similar ones and a draw of the others.

COCCN1C=C(C(=O)OC)C(c2cc(Br)c(OC)c(OC)c2)C(C(=O)OC)=C1	none | GALR2 agon conf inactive | BLA activ ctr inactive
COc1cccc2cc(-c3nnc(SCC(=O)NCCc4ccccc4)n3C)oc12	none | GALR2 agon conf inactive | BLA activ ctr inactive
O=C(Nc1ccc(N2CCN(c3ccc(O)cc3)CC2)cc1)Oc1ccccc1	GALR2 ag 13 | GALR2 agon conf inactive | BLA activ ctr inactive
C=CCNC(=O)/C(C#N)=C/c1c(C)nn(-c2ccccc2)c1Cl	none (no result: S1P2 ag, S1P2 blocker, Rev-RRE block, EphB4 antag)
CC1CCCCC1NC(=O)CO/N=C/c1ccccc1OC(F)F (stereo not drawn)	none (no result: S1P2 ag, S1P2 blocker, Rev-RRE block, EphB4 antag)
Cc1nn(-c2ccccc2)c(C)c1/C=N/NC(=O)c1ccccc1NS(=O)(=O)c1cccs1	none (no result: S1P2 ag, S1P2 blocker, Rev-RRE block, EphB4 antag)
COc1ccc(C2=NOC(C(=O)NCc3ccc(F)cc3)C2)cc1OC (stereo not drawn)	none | GALR2 agon conf inactive | BLA activ ctr inactive
CCOCCCNC(=O)C1CC(=O)N(C2CCCC2)C1 (stereo not drawn)	GALR2 ag 28 | GALR2 agon conf inactive | BLA activ ctr inactive
OCCN1CCN(c2nc(-c3ccccc3)c3cc(Cl)ccc3n2)CC1	S1P2 ag 18, GALR2 ag 19
NC(=O)c1cc2ccc(O)cc2oc1=NCc1ccccc1	GALR2 ag 45 (no result: S1P2 ag, S1P2 blocker, Rev-RRE block, EphB4 antag)
CC1(C(=O)NC2CCCCCCC2)CCC(=O)N1Cc1cccs1 (stereo not drawn)	none
CCOc1ccc(-c2nc(-c3ccncc3)no2)cc1OCC	none
Cc1cccc(C(C)C)c1NC(=O)C1CN(S(=O)(=O)c2ccccc2)CCN1S(=O)(=O)c1ccccc1 (stereo not drawn)	none (no result: S1P2 ag, S1P2 blocker, Rev-RRE block, EphB4 antag)
CCOC(=O)C1C(=O)CC(C)(O)C(C(=O)OCC)C1c1ccc(OC)cc1 (stereo not drawn)	none
CC(C)CCn1c(SCCN2CCOCC2)nc2c1c(=O)[nH]c(=O)n2C	EphB4 antag 18
O=c1[nH]c2ccccc2nc1-c1cccs1	GALR2 ag 12 | GALR2 agon conf inactive | BLA activ ctr inactive
Cc1cc2c3c(c1)C(C)(c1ccccc1)CC(C)(C)N3C(=O)C21C(C#N)=C(N)OC2=C1C(=O)CC(C)(C)C2 (stereo not drawn)	GALR2 ag 18 | GALR2 agon conf inactive | BLA activ ctr 15
COC(=O)c1ccc(N2CCN(S(=O)(=O)c3ccc(C)cc3)CC2)c([N+](=O)[O-])c1	none
CCCc1cc(C(=O)NCC(C)C)no1	none
N/C(=N\O)c1ccc(NC(=O)c2cccs2)cc1	GALR2 ag 25 (no result: S1P2 ag, S1P2 blocker, Rev-RRE block, EphB4 antag) | GALR2 agon conf inactive | BLA activ ctr inactive
O=c1[nH]ncn2cccc12	GALR2 ag 25 | GALR2 agon conf inactive | BLA activ ctr inactive
CCOC(=O)c1oc2cccc(O)c2c1CN(Cc1ccccc1)C(C)=O	EphB4 antag 19
COc1ccc(CCNC(=O)CSc2nnc(-c3ccc(F)cc3)o2)cc1OC	none
CCn1c(O)c(C=NCCN2CCOCC2)sc1=S	none
Cc1ccc(Cn2nnnc2CN2CCC(O)(c3ccccc3F)CC2)cc1	none (no result: S1P2 ag, S1P2 blocker, Rev-RRE block, EphB4 antag)
O=C(Nc1ccc(S(=O)(=O)N2CCCC2)cc1)c1ccc(CN2CCc3ccccc3C2)cc1	none (no result: S1P2 ag, S1P2 blocker, Rev-RRE block, EphB4 antag)
Cc1cccc(NC(=O)C2CCCN(S(=O)(=O)c3cccc4nsnc34)C2)n1 (stereo not drawn)	GALR2 ag 11 | GALR2 agon conf inactive | BLA activ ctr inactive
O=C(c1ccc2c(c1)OCO2)N(Cc1cccs1)C1(C(=O)NC2CCCCC2)CCCCC1	none (no result: S1P2 ag, S1P2 blocker, Rev-RRE block, EphB4 antag)
O=C1/C(=C/c2ccco2)CCc2ccccc21	none (no result: S1P2 ag, S1P2 blocker, Rev-RRE block, EphB4 antag)
COC(=O)c1cc2c(=O)n3ccccc3nc2n(C(C)C)c1=N	S1P2 ag 19, GALR2 ag 17
COc1cc(C)c(S(=O)(=O)n2ccc(C)n2)cc1C	none
CC1CCCN(C(=O)CCCn2c(=S)[nH]c3ccccc3c2=O)C1 (stereo not drawn)	none
O=C(OCC1COc2ccccc2O1)c1c(F)cccc1F (stereo not drawn)	none
CCCCCCc1cc2cc(S(=O)(=O)c3ccc(F)c(Cl)c3)c(=O)oc2cc1O	GALR2 ag 19 (no result: S1P2 ag, S1P2 blocker, Rev-RRE block, EphB4 antag) | GALR2 agon conf 26 | BLA activ ctr 50
CCOc1ccc(OCC)c(S(=O)(=O)NNC(=O)c2c(C)nc3ccccn23)c1	none (no result: S1P2 ag, S1P2 blocker, Rev-RRE block, EphB4 antag)
CCOC(=O)Cn1c(=NC(=O)c2cccs2)sc2cc(C(=O)OC)ccc21	GALR2 ag 14 (no result: S1P2 ag, S1P2 blocker, Rev-RRE block, EphB4 antag) | GALR2 agon conf inactive | BLA activ ctr inactive
COc1cc2c(cc1OC)-c1cc(NC3CCCC3)nc(=O)n1CC2	S1P2 ag 24
COC(=O)c1ccc(N2CCCCC2)c(NS(=O)(=O)c2ccc(C)cc2)c1	GALR2 ag 18 | GALR2 agon conf inactive | BLA activ ctr inactive
COc1ccc(CCn2c(N)c(C(=O)NCc3ccco3)c3nc4ccccc4nc32)cc1OC	GALR2 ag 12 | GALR2 agon conf inactive | BLA activ ctr 9.9
N#CC1=C(N)SC(N)=C(C#N)C1c1ccoc1	Rev-RRE block 86[fluorescence artefact?]
CCC(C)(C)NC(=O)C(c1cccn1C)N(Cc1ccc(OC)cc1)C(=O)Cn1nnc2ccccc21 (stereo not drawn)	none | GALR2 agon conf inactive | BLA activ ctr inactive
Cc1cc(N2C(=O)C(O)=C(C(=O)c3ccco3)C2c2ccc(O)cc2)no1 (stereo not drawn)	none
CCOc1ccc(S(=O)(=O)NCCC(=O)OC(C)C(=O)N2CCc3ccccc32)cc1 (stereo not drawn)	none
CCOC(=O)c1c(NC(=O)CSc2nnc(C)s2)sc2c1CCN(C)C2	Rev-RRE block 40
N#CC1=C(N)Oc2n[nH]c(-c3ccccc3)c2C12C(=O)Nc1ccccc12 (stereo not drawn)	GALR2 ag 11 (no result: S1P2 ag, S1P2 blocker, Rev-RRE block, EphB4 antag) | GALR2 agon conf inactive | BLA activ ctr inactive
COC(=O)NNC(=O)C1CCC(C(=O)NNC(=O)OC)CC1 (stereo not drawn)	none (no result: S1P2 ag, S1P2 blocker, Rev-RRE block, EphB4 antag)
O=C(Nc1ccc(F)cc1)c1sc2cc(C(F)(F)F)cnc2c1-c1cccs1	S1P2 blocker 84
COC(=O)c1cc(C(=O)OC)cc(-n2c(C)cc(C(=O)COC(=O)CNS(=O)(=O)c3ccc(C)cc3)c2C)c1	none (no result: S1P2 ag, S1P2 blocker, Rev-RRE block, EphB4 antag)
CCN(CC)S(=O)(=O)c1ccc(N/N=C/c2cc(OC)c(OC)cc2OC)nc1	GALR2 ag 49 (no result: S1P2 ag, S1P2 blocker, Rev-RRE block, EphB4 antag) | GALR2 agon conf 21 | BLA activ ctr 33
C=CCOc1cccc(C2C(C(=O)c3ccc(C)o3)=C(O)C(=O)N2Cc2ccncc2)c1 (stereo not drawn)	none
Cc1cc2c(C)cc(=O)oc2c2c1NCCC2	GALR2 ag 13 | GALR2 agon conf inactive | BLA activ ctr inactive
Cc1cc(C)n2c(Br)c(CSc3nc4ccccc4o3)nc2n1	S1P2 ag 17
CCc1ccc(NC(=O)CC2C(=O)Nc3c2c(=O)n(C)c(=O)n3C)cc1 (stereo not drawn)	none
Cc1cccc(C(=O)NC2CC3CCCC(C2)N3C(=O)NC2CCCCC2)c1 (stereo not drawn)	S1P2 ag 66
CCOC(=O)c1c(CSC(=N)N)n(-c2ccc(Br)cc2)c2cc(Br)c(OC(C)=O)cc12	GALR2 ag 34 (no result: S1P2 ag, S1P2 blocker, Rev-RRE block, EphB4 antag) | GALR2 agon conf inactive | BLA activ ctr inactive
CC(=O)N1CC=C2C(C#N)=C(N)C(C#N)(C#N)C(CCc3ccccc3)C2C1 (stereo not drawn)	none (no result: S1P2 ag, S1P2 blocker, Rev-RRE block, EphB4 antag)
COCCNC(=O)c1c(N)n(CCC2=CCCCC2)c2nc3ccccc3nc12	S1P2 ag 26, Rev-RRE block 56, GALR2 ag 19
O=C(COC(=O)COc1ccc(Br)cc1)Nc1cccnc1Cl	GALR2 ag 34 (no result: S1P2 ag, S1P2 blocker, Rev-RRE block, EphB4 antag) | GALR2 agon conf inactive | BLA activ ctr inactive
O=C(Nc1ccc2c(c1)OCCO2)C1CCN(C(=O)c2ccccc2)CC1	S1P2 ag 24
Cc1cc(NC(=O)CSCCO)no1	none
O=S(=O)(c1ccc(N2CCN(CCO)CC2)nc1)N1CCCCC1	GALR2 ag 22 | GALR2 agon conf inactive | BLA activ ctr inactive

Screening results deposited in PubChem BioAssay by The Scripps Research Institute Molecular Screening Center.
